Test results reported in ChEMBL document CHEMBL4689842, “EUbOPEN Chemogenomics Library wave 1” (2021).

How the values were obtained:
Fibroblast = assay: Multiplex assay against human fibroblast; format: toxicity, cell-based
Procedure, shortened: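 Imaging took place on a CQ1 microscope at 37°C and 5% CO2 once compound had been added to live cells stained at seeding with Hoechst33342, BioTracker Green Microtubule Cytoskeleton Dye, MitoTracker Red and Annexin V Alexa Fluor 680. CellPathfinder machine-learning gating classed cells as Hoechst high-intensity objects or normal cells, classed normal cells as having healthy, pyknosed or fragmented nuclei, and classed pyknosed cells as mitotic or apoptotic. Tubulin, mitochondrial-mass and membrane-permeability phenotypes are per cents of the healthy-nucleus cells.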

U2OS = assay: Incucyte cell viability with U2OS; format: toxicity, cell-based; conditions: human, 10 µM, compound concentration 10 uM; further: filed as whole numbers so only -1 and 0 and 1 occur
[1] = 24 h, 10 µM, compound concentration 10 uM, replicate 1
[2] = 24 h, 10 µM, compound concentration 10 uM, replicate 2
[3] = 48 h, 1 µM, compound concentration 1 uM, replicate 1
[4] = 48 h, 1 µM, compound concentration 1 uM, replicate 2
[5] = 48 h, 10 µM, compound concentration 10 uM, replicate 1
[6] = 48 h, 10 µM, compound concentration 10 uM, replicate 2

CCC(=O)O[C@]1(C(=O)SCF)[C@H](C)C[C@H]2[C@@H]3C[C@H](F)C4=CC(=O)C=C[C@]4(C)[C@@]3(F)[C@@H](O)C[C@@]21C [FLUTICASONE PROPIONATE]
Total Cell Count (Fibroblast; 24 h, 1 µM, compound concentration 1 uM, replicate 2): 78 | Population Apoptotic (%) (Fibroblast; [1]): 64% | Population Fragmented Nuclei (%) (Fibroblast; [1]): 30% | Population Healthy Nuclei (%) (Fibroblast; [1]): 50% | Population Hoechst High Intensity Objects (%) (Fibroblast; [1]): 12% | Population Membrane Permeable-Phenotype (%) (Fibroblast; [1]): 40% | Population Mitochondria Different-Phenotype (%) (Fibroblast; [1]): 27% | Population Mitotic Cells (%) (Fibroblast; [1]): 36% | Population Normal (%) (Fibroblast; [1]): 87% | Population Pyknosed Nuclei (%) (Fibroblast; [1]): 19% | Population Tubulin-Different-Phenotype (%) (Fibroblast; [1]): 47% | Total Cell Count (Fibroblast; [1]): 149 | Population Apoptotic (%) (Fibroblast; [2]): 58% | Population Fragmented Nuclei (%) (Fibroblast; [2]): 5% | Population Healthy Nuclei (%) (Fibroblast; [2]): 78% | Population Hoechst High Intensity Objects (%) (Fibroblast; [2]): 8% | Population Membrane Permeable-Phenotype (%) (Fibroblast; [2]): 6% | Population Mitochondria Different-Phenotype (%) (Fibroblast; [2]): 31% | Population Mitotic Cells (%) (Fibroblast; [2]): 41% | Population Normal (%) (Fibroblast; [2]): 91% | Population Pyknosed Nuclei (%) (Fibroblast; [2]): 16% | Population Tubulin-Different-Phenotype (%) (Fibroblast; [2]): 25% | Total Cell Count (Fibroblast; [2]): 59 | Population Apoptotic (%) (Fibroblast; [3]): 54% | Population Fragmented Nuclei (%) (Fibroblast; [3]): 41% | Population Healthy Nuclei (%) (Fibroblast; [3]): 43% | Population Hoechst High Intensity Objects (%) (Fibroblast; [3]): 24% | Population Membrane Permeable-Phenotype (%) (Fibroblast; [3]): 25% | Population Mitochondria Different-Phenotype (%) (Fibroblast; [3]): 0% | Population Mitotic Cells (%) (Fibroblast; [3]): 45% | Population Normal (%) (Fibroblast; [3]): 75% | Population Pyknosed Nuclei (%) (Fibroblast; [3]): 15% | Population Tubulin-Different-Phenotype (%) (Fibroblast; [3]): 38% | Total Cell Count (Fibroblast; [3]): 95 | Population Apoptotic (%) (Fibroblast; [4]): 100% | Population Fragmented Nuclei (%) (Fibroblast; [4]): 26% | Population Healthy Nuclei (%) (Fibroblast; [4]): 72% | Population Hoechst High Intensity Objects (%) (Fibroblast; [4]): 15% | Population Membrane Permeable-Phenotype (%) (Fibroblast; [4]): 5% | Population Mitotic Cells (%) (Fibroblast; [4]): 0% | Population Normal (%) (Fibroblast; [4]): 84% | Population Pyknosed Nuclei (%) (Fibroblast; [4]): 0% | Population Tubulin-Different-Phenotype (%) (Fibroblast; [4]): 26% | Total Cell Count (Fibroblast; [4]): 120 | Population Apoptotic (%) (Fibroblast; [5]): 75% | Population Fragmented Nuclei (%) (Fibroblast; [5]): 38% | Population Healthy Nuclei (%) (Fibroblast; [5]): 47% | Population Hoechst High Intensity Objects (%) (Fibroblast; [5]): 14% | Population Membrane Permeable-Phenotype (%) (Fibroblast; [5]): 29% | Population Mitochondria Different-Phenotype (%) (Fibroblast; [5]): 27% | Population Mitotic Cells (%) (Fibroblast; [5]): 25% | Population Normal (%) (Fibroblast; [5]): 85% | Population Pyknosed Nuclei (%) (Fibroblast; [5]): 14% | Population Tubulin-Different-Phenotype (%) (Fibroblast; [5]): 48% | Total Cell Count (Fibroblast; [5]): 167 | Population Apoptotic (%) (Fibroblast; [6]): 100% | Population Fragmented Nuclei (%) (Fibroblast; [6]): 29% | Population Healthy Nuclei (%) (Fibroblast; [6]): 66% | Population Hoechst High Intensity Objects (%) (Fibroblast; [6]): 35% | Population Membrane Permeable-Phenotype (%) (Fibroblast; [6]): 11% | Population Mitochondria Different-Phenotype (%) (Fibroblast; [6]): 17% | Population Mitotic Cells (%) (Fibroblast; [6]): 0% | Population Normal (%) (Fibroblast; [6]): 64% | Population Pyknosed Nuclei (%) (Fibroblast; [6]): 3% | Population Tubulin-Different-Phenotype (%) (Fibroblast; [6]): 56% | Total Cell Count (Fibroblast; [6]): 176 | Growth Rate (U2OS; 0 h, replicate number 1, timepoint 0 hours): 0 | Growth Rate (U2OS; 6 h, replicate number 2, timepoint 6 hours): 1 | Growth Rate (U2OS; 12 h, replicate number 2, timepoint 12 hours): 1 | Growth Rate (U2OS; 18 h, replicate number 1, timepoint 18 hours): 1 | Growth Rate (U2OS; 24 h, replicate number 1, timepoint 24 hours): 1
